Reference: ChEMBL document CHEMBL1142529
Each block holds one compound with its values, some of them ahead of it.

Tests used:
[1] = target: T1, Quinolone resistance protein NorA (Staphylococcus aureus) (UniProt P0A0J7); experiment: Inhibition of NorA efflux pump in Staphylococcus aureus 1199B assessed as fold reduction of ciprofloxacin MIC at 12.5 ug/ml
T1 sequence (whole entry): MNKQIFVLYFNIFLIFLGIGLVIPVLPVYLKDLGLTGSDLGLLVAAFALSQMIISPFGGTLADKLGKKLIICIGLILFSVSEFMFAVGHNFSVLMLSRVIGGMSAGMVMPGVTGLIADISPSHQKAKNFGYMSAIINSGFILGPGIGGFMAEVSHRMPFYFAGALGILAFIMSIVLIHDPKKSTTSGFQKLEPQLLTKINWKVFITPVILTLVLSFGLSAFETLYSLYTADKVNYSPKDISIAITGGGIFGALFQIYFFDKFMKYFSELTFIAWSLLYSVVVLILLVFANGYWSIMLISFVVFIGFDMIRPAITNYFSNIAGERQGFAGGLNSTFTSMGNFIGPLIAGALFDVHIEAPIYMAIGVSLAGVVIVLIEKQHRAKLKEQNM
Procedure, shortened: (§1)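 Broth checkerboard synergy in Mueller–Hinton broth with twofold serial dilutions. Each candidate EPI was run at seven concentrations (100–1.56 µg/mL) against ciprofloxacin at 10 concentrations (16–0.03 µg/mL). Incubation was 18 h at 37 °C, and growth was scored visually. The fold drop in ciprofloxacin MIC was read at the stated EPI concentration.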

[2] = target: T1, Quinolone resistance protein NorA (Staphylococcus aureus); experiment: Inhibition of NorA efflux pump in Staphylococcus aureus 1199B assessed as fold reduction of ciprofloxacin MIC at 6.25 ug/ml; procedure, shortened: as §1
[3] = target: T1, Quinolone resistance protein NorA (Staphylococcus aureus); experiment: Inhibition of NorA efflux pump in Staphylococcus aureus 1199 assessed as fold reduction of ciprofloxacin MIC at 12.5 ug/ml; procedure, shortened: as §1
[4] = target: T1, Quinolone resistance protein NorA (Staphylococcus aureus); experiment: Inhibition of NorA efflux pump in Staphylococcus aureus 1199 assessed as fold reduction of ciprofloxacin MIC at 6.25 ug/ml; procedure, shortened: as §1
[5] = target: T1, Quinolone resistance protein NorA (Staphylococcus aureus); experiment: Inhibition of NorA efflux pump in Staphylococcus aureus 1199B assessed as fold reduction of ciprofloxacin MIC at 25 ug/ml; procedure, shortened: as §1
[6] = target: T1, Quinolone resistance protein NorA (Staphylococcus aureus); experiment: Inhibition of NorA efflux pump in Staphylococcus aureus 1199 assessed as fold reduction of ciprofloxacin MIC at 25 ug/ml; procedure, shortened: as §1
[7] = target: T1, Quinolone resistance protein NorA (Staphylococcus aureus); experiment: Inhibition of NorA efflux pump in Staphylococcus aureus 1199B assessed as fold reduction of ciprofloxacin MIC at >100 ug/ml
[8] = target: T1, Quinolone resistance protein NorA (Staphylococcus aureus); experiment: Inhibition of NorA efflux pump in Staphylococcus aureus 1199 assessed as fold reduction of ciprofloxacin MIC at >100 ug/ml; procedure, shortened: as §1
[9] = target: T1, Quinolone resistance protein NorA (Staphylococcus aureus); experiment: Inhibition of NorA efflux pump in Staphylococcus aureus 1199B assessed as fold reduction of ciprofloxacin MIC at 3.12 ug/ml; procedure, shortened: as §1
[10] = target: T1, Quinolone resistance protein NorA (Staphylococcus aureus); experiment: Inhibition of NorA efflux pump in Staphylococcus aureus 1199 assessed as fold reduction of ciprofloxacin MIC at 3.12 ug/ml; procedure, shortened: as §1
[11] = target: T1, Quinolone resistance protein NorA (Staphylococcus aureus); experiment: Inhibition of NorA efflux pump in Staphylococcus aureus 1199B assessed as fold reduction of ciprofloxacin MIC at 100 ug/ml; procedure, shortened: as §1
[12] = target: T1, Quinolone resistance protein NorA (Staphylococcus aureus); experiment: Inhibition of NorA efflux pump in Staphylococcus aureus 1199 assessed as fold reduction of ciprofloxacin MIC at 100 ug/ml; procedure, shortened: as §1
[13] = target: T1, Quinolone resistance protein NorA (Staphylococcus aureus); experiment: Inhibition of NorA efflux pump in Staphylococcus aureus 1199B assessed as fold reduction of ciprofloxacin MIC at 1.5 ug/ml; procedure, shortened: as §1
[14] = target: T1, Quinolone resistance protein NorA (Staphylococcus aureus); experiment: Inhibition of NorA efflux pump in Staphylococcus aureus 1199 assessed as fold reduction of ciprofloxacin MIC at 1.5 ug/ml; procedure, shortened: as §1

SMILES: CC(=O)Nc1cccc(NC(=O)/C=C/C=C/c2ccc3c(c2)OCO3)c1
fold change (FC) [1]: 4
fold change (FC) [2]: 2
fold change (FC) [3]: 2
fold change (FC) [4]: 0

SMILES: N#Cc1ccc(NC(=O)/C=C/C=C/c2ccc3c(c2)OCO3)cc1
fold change (FC) [5]: 2
fold change (FC) [6]: 0

SMILES: NC(=O)c1ccc(NC(=O)/C=C/C=C/c2ccc3c(c2)OCO3)cc1
fold change (FC) [5]: 2
fold change (FC) [6]: 0

SMILES: COc1ccc(NC(=O)/C=C/C=C/c2ccc3c(c2)OCO3)cc1
fold change (FC) [7]: 0
fold change (FC) [8]: 0

SMILES: O=C(/C=C/C=C/c1ccc2c(c1)OCO2)Nc1ccc2ncsc2c1
fold change (FC) [9]: 2
fold change (FC) [10]: 0

SMILES: N#CCc1ccccc1NC(=O)/C=C/C=C/c1ccc2c(c1)OCO2
fold change (FC) [7]: 0
fold change (FC) [8]: 0

SMILES: CC(=O)Nc1ccccc1NC(=O)/C=C/C=C/c1ccc2c(c1)OCO2
fold change (FC) [5]: 4
fold change (FC) [2]: 2
fold change (FC) [6]: 2
fold change (FC) [4]: 0

SMILES: O=C(/C=C/C=C/c1ccc2c(c1)OCO2)Nc1ccc(C(=O)Nc2ccccc2)cc1
fold change (FC) [5]: 4
fold change (FC) [9]: 2
fold change (FC) [6]: 0
fold change (FC) [10]: 0

SMILES: O=C(/C=C/C=C/c1ccc2c(c1)OCO2)Nc1ccc(NC(=O)c2ccccc2)cc1
fold change (FC) [9]: 2
fold change (FC) [10]: 0

SMILES: O=C(/C=C/C=C/c1ccc2c(c1)OCO2)Nc1nc2ccccc2s1
fold change (FC) [2]: 2
fold change (FC) [4]: 2

SMILES: O=C(/C=C/C=C/c1ccc2c(c1)OCO2)Nc1ccc2c(c1)OCO2
fold change (FC) [7]: 0
fold change (FC) [8]: 0

SMILES: N#Cc1cccc(NC(=O)/C=C/C=C/c2ccc3c(c2)OCO3)c1
fold change (FC) [2]: 4
fold change (FC) [13]: 2
fold change (FC) [4]: 0
fold change (FC) [14]: 0

SMILES: CC(C)c1cc2c(c(O)c1O)[C@@]1(C(=O)O)CCCC(C)(C)[C@@H]1CC2
fold change (FC) [5]: 2
fold change (FC) [6]: 2

SMILES: CC(=O)Nc1ccc(NC(=O)/C=C/C=C/c2ccc3c(c2)OCO3)cc1
fold change (FC) [5]: 4
fold change (FC) [2]: 2
fold change (FC) [6]: 2
fold change (FC) [4]: 0

SMILES: COC(=O)[C@H]1[C@H]2C[C@@H]3c4[nH]c5cc(OC)ccc5c4CCN3C[C@H]2C[C@@H](OC(=O)c2cc(OC)c(OC)c(OC)c2)[C@@H]1OC
fold change (FC) [5]: 4
fold change (FC) [6]: 2

Now from value to compound:

fold change (FC) [5]: 2
fold change (FC) [6]: 0
SMILES: CC[C@@H](CO)NC(=O)/C=C/C=C/c1ccc2c(c1)OCO2

fold change (FC) [5]: 2
fold change (FC) [6]: 0
SMILES: CC(C)CNC(=O)/C=C/C=C/c1ccc2c(c1)OCO2

fold change (FC) [2]: 2
fold change (FC) [4]: 0
SMILES: O=C(/C=C/C=C/c1ccc2c(c1)OCO2)Nc1ccc(CO)cc1

fold change (FC) [1]: 2
fold change (FC) [3]: 0
SMILES: O=C(/C=C/C=C/c1ccc2c(c1)OCO2)NCC(O)c1ccccc1 (stereo not given)

fold change (FC) [5]: 2
fold change (FC) [6]: 2
SMILES: CC(C)N(C(=O)/C=C/C=C/c1ccc2c(c1)OCO2)C(C)C

fold change (FC) [5]: 2
fold change (FC) [6]: 0
SMILES: O=C(/C=C/C=C/c1ccc2c(c1)OCO2)Nc1ccccc1CO

fold change (FC) [7]: 0
fold change (FC) [8]: 0
SMILES: CC[C@H](CO)NC(=O)/C=C/C=C/c1ccc2c(c1)OCO2

fold change (FC) [5]: 2
fold change (FC) [6]: 0
SMILES: CN1CCN(C(=O)/C=C/C=C/c2ccc3c(c2)OCO3)CC1

fold change (FC) [7]: 0
fold change (FC) [8]: 0
SMILES: CC(C)CNC(=O)CCCCc1ccc2c(c1)OCO2

fold change (FC) [5]: 2
fold change (FC) [6]: 0
SMILES: N#CCc1ccc(NC(=O)/C=C/C=C/c2ccc3c(c2)OCO3)cc1

fold change (FC) [5]: 2
fold change (FC) [6]: 0
SMILES: O=C(/C=C/C=C/c1ccc2c(c1)OCO2)Nc1cccc(CO)c1

fold change (FC) [7]: 0
fold change (FC) [8]: 0
SMILES: O=C(/C=C/C=C/c1ccc2c(c1)OCO2)N1CCOCC1

fold change (FC) [11]: 0
fold change (FC) [12]: 0
SMILES: CCCCNC(=O)/C=C/C=C/c1ccc2c(c1)OCO2

fold change (FC) [7]: 0
fold change (FC) [8]: 0
SMILES: N#Cc1cccc(NC(=O)CCCCc2ccc3c(c2)OCO3)c1

fold change (FC) [7]: 0
fold change (FC) [8]: 0
SMILES: O=C(CCCCc1ccc2c(c1)OCO2)Nc1ccc(C(=O)Nc2ccccc2)cc1

fold change (FC) [5]: 2
fold change (FC) [6]: 0
SMILES: CC(C)NC(=O)/C=C/C=C/c1ccc2c(c1)OCO2

fold change (FC) [7]: 0
fold change (FC) [8]: 0
SMILES: Cc1ccccc1NC(=O)/C=C/C=C/c1ccc2c(c1)OCO2

fold change (FC) [5]: 2
fold change (FC) [6]: 0
SMILES: CCN(CC)C(=O)/C=C/C=C/c1ccc2c(c1)OCO2

fold change (FC) [1]: 2
fold change (FC) [3]: 2
SMILES: O=C(/C=C/C=C/c1ccc2c(c1)OCO2)Nc1ccccc1

fold change (FC) [7]: 0
fold change (FC) [8]: 0
SMILES: CCCNC(=O)/C=C/C=C/c1ccc2c(c1)OCO2
